Source: PubChem
PvdQ acylase = blocks Pseudomonas aeruginosa PvdQ acylase activity. purified PvdQ acylase, fluorescence plate reader. inhibition, % at 10 µM. hit rate 0.063% among 340,000; in the data active = inhibition above about 30%, passing the limit was not always enough;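 note: 0% = vehicle neutral wells and 100% = reference inhibitor wells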
Env fusion inh = HIV envelope-mediated fusion inhibition. HeLa-JRFL Env/CEM21 cell fusion, luciferase. inhibition, % at 12.3 µM. hit rate 1.1% among 360,000;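 active = mean replicate inhibition score of at least 50 and every replicate individually at or above 50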;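 note: 0% = plate neutral controls and 100% = maraviroc near 300 nM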
ERp5 block = blocks human ERp5 reductase activity on insulin; Q15084; ERp5 insulin aggregation, absorbance 650 nm, 90 min; inhibition, % at 9.99 µM; hit rate 0.05% among 350,000; AID 651711;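 active = mean replicate inhibition above about 25%, with every replicate also reaching it, limit read from the data, passing the limit was not always enough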
FN deposition inh = fibronectin deposition inhibition | AH1F fibroblasts, Alexa488-fibronectin deposition fluorescence, overnight | inhibition, % at 12.6 µM | hit rate 0.086% among 350,000 | AID 743247;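 active = mean inhibition across replicates of 30% or more, regardless of how many single replicates reach that level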;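 note: positive control wells lacked labelled fibronectin entirely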
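Assay system: AH1F fibroblasts assembling fluorescent fibronectin matrix; Amount: 10000 AH1F cells per well; Buffer or medium: DMEM, 2% serum; Probe or stimulus: Alexa488-fibronectin, 24 nM final in well; Doses: single compound dose, delivered by pin transfer; Incubation: 1 h adhesion, overnight exposure; Measured by: fluorescence 485/525 nm; Read-out: fibronectin deposition inhibition.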
rRNA inh HTS = inhibitors of bacterial rRNA selective over humanized ribosomes; E. coli WT GFP vs humanized-ribosome RFP mutants, fluorescence, 24 h; stronger effect = lower value; DMSO median 0, no signal -100; GFP signal change (wild-type ribosome), % (concentration not given with the values); hit rate 1.6% among 350,000; AID 720706;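 active = significant combined selectivity score with lowered wild-type GFP, culture density cut under 30%, mutant RFP and density less affected; inactive = any of these conditions unmet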
PDI turbidity = blocks human protein disulfide isomerase activity; inhibition, % at 10 µM; hit rate 0.052% among 350,000; PDI insulin aggregation turbidity, A650, 90 min; P07237; AID 588391;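 active = mean inhibition across replicates of 30% or more, whatever share of single replicates reach that level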
Target sequence (P07237 whole entry, looked up): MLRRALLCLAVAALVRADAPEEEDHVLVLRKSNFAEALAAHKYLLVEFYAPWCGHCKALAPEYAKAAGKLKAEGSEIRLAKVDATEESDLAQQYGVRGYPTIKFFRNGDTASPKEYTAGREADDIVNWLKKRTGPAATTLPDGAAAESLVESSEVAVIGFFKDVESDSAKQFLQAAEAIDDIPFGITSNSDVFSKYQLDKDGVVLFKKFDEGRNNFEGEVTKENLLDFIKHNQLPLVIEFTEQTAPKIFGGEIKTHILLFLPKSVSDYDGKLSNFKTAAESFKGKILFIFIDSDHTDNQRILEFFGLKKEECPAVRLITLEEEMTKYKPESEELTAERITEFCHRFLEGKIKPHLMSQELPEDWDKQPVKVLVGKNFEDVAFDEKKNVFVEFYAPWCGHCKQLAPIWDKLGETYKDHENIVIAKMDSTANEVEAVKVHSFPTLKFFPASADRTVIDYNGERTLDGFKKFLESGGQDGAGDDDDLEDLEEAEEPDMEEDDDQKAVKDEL
An asterisk follows results filed as active; . = no result shown; [ ] = dose if it differs, or a comment. An excerpt weighted towards active compounds, which were near 2.2% of everything screened.

SMILES | PvdQ acylase | Env fusion inh | ERp5 block | FN deposition inh | rRNA inh HTS | PDI turbidity
O=S(=O)(NC1CC1)c1ccc(S(=O)(=O)N2CCCc3ccccc32)cc1 | 2 | 69* | 9 | . | -28 | 8
O=C(NCC(=O)N1CCN(c2ncccn2)CC1)c1ccccc1OC(F)F | -15 | 86* | 4 | -1 | -1 | -3
Cc1ccc(C)c(CS(=O)(=O)c2cn(CC(=O)N3CCC(C)CC3)c3ccccc23)c1 | -1 | 120* | . | 2 | . | -5
Cc1cc(SCC(=O)c2ccccc2)n2ncc(-c3ccccc3)c2n1 | -3 | -14 | 0 | -1 | -51* | -9
O=C(NCC[C@H]1CC[C@H](NC(=O)C2CCCCC2)[C@H](CO)O1)Nc1ccc(Cl)cc1 | . | -3[16.7 µM] | 1 | 8 | -20 | .
COc1ccc(Nc2oc(COc3ccc(Cl)cc3)nc2C#N)cc1 | -9 | 84* | . | 9 | . | -14
COc1ccc(-c2nnc(SCc3ccccc3F)o2)cc1 | -24 | . | . | . | . | -1
Cc1cc(C)n2nc(NCc3cccc(Br)c3)nc2n1 | -12 | 106* | . | 6 | . | -3
COc1ccc2c3c(n(C)c2c1)[C@@H](CO)N(Cc1ccccc1)CC31CCN(C(=O)C2CC2)CC1 | . | . | 4 | . | 4 | .
Cc1ccc(C)c(CN2CCC(n3nccc3NC(=O)CCCc3ccccc3)CC2)c1 | -12 | 2 | 0 | 4 | -27* | 1
COCC(=O)Nc1ccc2c(c1)C(=O)N(C)[C@H]1CC[C@H](CC(=O)NCc3ccccc3Cl)O[C@@H]1CO2 | . | 18[16.7 µM] | . | -8 | -3 | .
O=C(NN=Cc1c(O)ccc2ccccc12)C1CC1 | 12 | 21 | -5 | 10 | -17* | -1
COc1ccc(CNC(=O)C[C@H]2C[C@H]3c4cc(NC(=O)C5CCC5)ccc4O[C@H]3[C@H](CO)O2)cc1 | . | -3[16.7 µM] | 3 | 5 | -3 | .
O=C(C[C@H]1CC[C@H]2[C@@H](COC[C@@H](O)CN2S(=O)(=O)c2ccccc2)O1)NCCN1CCCCC1 | . | -4[16.7 µM] | -2 | -7 | 1 | .
COC(=O)c1c(NC(=O)c2ccccc2C(=O)O)sc2c1CCC2 | -9 | 0 | 0 | -4 | -21* | -5
NNC(=O)C(=O)Nc1ccc(Cl)c(Cl)c1 | . | -16 | 7 | 2 | -1 | -11
CCCCCC(O)(c1ccc(OCC)cc1)C(CN1CCOCC1)c1ccccc1 (stereo unspecified) | -19 | 59* | 3 | -4 | -26 | 14
O=C1OC[C@H]2CCCN2C(=O)[C@@H](CC(=O)N(CCO)Cc2ccccc2)C/C=C\C[C@H]1Cc1ccc(F)cc1 | -12 | -15 | 2 | -4 | -10 | 16
CCC[C@@H](CN1CCC[C@H]1CN1C(N)=NC[C@H]1CC(C)C)N1C[C@@H]([C@H](C)CC)N(CCCC2CCCC2)C1=N | -4 | 13 | 27* | 5 | . | -69
COc1ccc2c3c([nH]c2c1)[C@H](CO)N(Cc1cccc(Cl)c1)CC31CN(C(C)=O)C1 | . | . | 2 | . | -6 | .
COc1ccc(NC(=O)Nc2ccc3c(c2)C(=O)N([C@@H](C)CO)C[C@H](C)[C@@H](CN(C)S(=O)(=O)c2cn(C)cn2)OCCCC[C@H](C)O3)cc1 | . | -5[16.7 µM] | . | . | -2 | .
CNC[C@@H]1Oc2c(NS(C)(=O)=O)cccc2C(=O)N([C@@H](C)CO)C[C@@H]1C | . | -20[16.7 µM] | 1 | . | -3 | .
C[C@@H]1CN([C@H](C)CO)C(=O)c2cc(NS(=O)(=O)c3ccc(F)cc3)ccc2O[C@H]1CN(C)Cc1ccc(C(F)(F)F)cc1 | . | 72*[16.7 µM] | . | -12 | -4 | .
C[C@@H]1CN(C)C(=O)c2ccccc2O[C@@H]1CN(C)C(=O)OC(C)(C)C | . | . | . | -13 | -3 | .
O=C1C=C(Nc2ccc(Cl)cc2Cl)CC(c2ccco2)C1 (stereo unspecified) | 0 | -1 | -4 | 3 | -22* | -6
SMILES | PvdQ acylase | Env fusion inh | ERp5 block | FN deposition inh | rRNA inh HTS | PDI turbidity
O=C(C[C@@H]1CC[C@H](NC(=O)c2ccc(F)cc2)[C@@H](CO)O1)NCCc1ccncc1 | . | 15[16.7 µM] | 5 | . | 2 | .
COc1cc(/C=c2\s/c(=C\C(=O)C(C)(C)C)[nH]c2=O)cc(OC)c1OC | -1 | 4 | 0 | . | -18* | 8
COc1ccc(-n2cc(-c3ccc(OC(F)F)cc3)[n+]3c2CCCCC3)cc1 | -3 | 23 | 3 | . | -2 | -8
Cc1cc(C)c(C)c(S(=O)(=O)NCc2ccncc2)c1C | -4 | 57* | 3 | -6 | 1 | 15
Cc1ccc(C(=O)OCc2nnc(-c3ccc(Br)cc3)o2)cc1 | -5 | 3 | -6 | -2 | -16* | 2
O=C(Cn1c(C(F)(F)F)nc2ccccc21)c1ccc(Cl)cc1 | -8 | 64* | . | . | . | 4
Cc1cccc(C)c1NC(=O)CN(C)C(C)C(=O)Nc1ccccc1-c1ccccc1 (stereo unspecified) | 12 | 29 | 8 | -15 | -25* | -4
CCC(=O)Nc1ccc2c(c1)C(=O)N(C)[C@H]1CC[C@H](CC(=O)Nc3cccc(OC)c3)O[C@@H]1CO2 | . | -19[16.7 µM] | -6 | -12 | -1 | .
Cc1ccc2c(c1)C(c1ccccc1)N(C(=O)c1c(F)cccc1Cl)CC(=O)N2 (stereo unspecified) | 0 | 59* | 9 | -4 | -25 | -11
C[C@@H]1CN([C@H](C)CO)C(=O)c2cc(/C=C/c3ccccc3)cnc2O[C@@H]1CN(C)S(=O)(=O)c1ccccc1 | . | 0[16.7 µM] | 1 | -3 | 5 | .
CSc1nc(C)c(CCOCc2ccc(F)cc2)c(=O)[nH]1 | -8 | 35 | 2 | -4 | -22* | 10
OCCCn1c(CCNc2nc(-c3ccc(F)cc3)cs2)nc2cc(C(F)(F)F)ccc21 | -2 | 72* | 5 | 5 | -10 | -3
CCCC#Cc1ccc2c(c1)O[C@H](CN(C)S(=O)(=O)c1cccc(F)c1)[C@H](C)CN([C@@H](C)CO)S2(=O)=O | . | 64*[16.7 µM] | 1 | -24 | 2 | .
O=C(c1cc(COc2ccc(F)cc2Cl)on1)N1CCSCC1 | -7 | -61 | 2 | 2 | -37* | -10
C[C@@H]1CN([C@H](C)CO)C(=O)c2cc(NS(=O)(=O)c3ccc(Cl)cc3)ccc2O[C@@H]1CN(C)S(C)(=O)=O | . | -1[16.7 µM] | . | . | -1 | .
COc1ccc(NC(=O)Nc2ccc3c(c2)C(=O)N([C@H](C)CO)C[C@H](C)[C@H](CN(C)Cc2ccc4c(c2)OCO4)OCCCC[C@H](C)O3)cc1 | . | 68*[16.7 µM] | -7 | . | -39 | .
CCCC(=O)NC(=S)Nc1cccc(NC(=O)c2ccccc2)c1 | 4 | 12 | -5 | 2 | 12 | 9
C[C@H]1CN([C@@H](C)CO)C(=O)c2ccccc2-c2ccccc2CO[C@H]1CN(C)S(=O)(=O)c1ccc(C#N)cc1 | . | . | 3 | 9 | -2 | .
COc1ccc(NC(=O)Nc2ccc3c(c2)C(=O)N([C@H](C)CO)C[C@H](C)[C@@H](CN(C)C(=O)Nc2ccc(C(F)(F)F)cc2)OCCCC[C@H](C)O3)cc1 | . | 27[16.7 µM] | -2 | . | 0 | .
COc1cccc(OC)c1OCC(=O)Nc1ccc(S(=O)(=O)N2CCCC2)cc1 | -11 | 7 | 7 | 5 | -34* | 5
O=C(c1ccccn1)N1C[C@@H]2N[C@H](C1)C2c1ccc(-c2ccccc2F)cc1 (stereo partly specified) | . | . | 14 | -2 | -3 | .
